Bioassay records: PubChem, several laboratories
PG9 Ab binder = PG9 antibody binding by small molecule; TR-FRET gp120-PG9 antibody binding; inhibition, % at 6.7 µM; actives 0.43% (n = 360,000); AID 624416; in the data active = inhibition above about 8.5%
Rev-erbA mod = modulates human Rev-erb alpha binding to DNA; activity, % at 10 µM; Rev-erbα–FITC-DNA binding, fluorescence polarization, 90 min; P20393; actives 0.79% (n = 370,000); AID 1259318;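 active = activity above about 14%, limit read from the data; passing the limit was not always enough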;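 note: 0% = DMSO wells with 35 nM protein and 100% = DMSO wells with 750 nM protein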
NR2E3 ag-1 = NR2E3 (human) agonism; GST-NR2E3/biotin-RetCOR TR-FRET, 1536-well; actives 0.12% (n = 320,000); inhibition of corepressor binding, % at 4.78 µM;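 active = percent inhibition above the cutoff of mean plus 3 SD of all tested compounds, set per screening campaign, cut at about 20% in these data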;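 note: 0% = DMSO wells and 100% = biotin wells as full block of FRET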
Target sequence (Q9Y5X4 whole entry, looked up): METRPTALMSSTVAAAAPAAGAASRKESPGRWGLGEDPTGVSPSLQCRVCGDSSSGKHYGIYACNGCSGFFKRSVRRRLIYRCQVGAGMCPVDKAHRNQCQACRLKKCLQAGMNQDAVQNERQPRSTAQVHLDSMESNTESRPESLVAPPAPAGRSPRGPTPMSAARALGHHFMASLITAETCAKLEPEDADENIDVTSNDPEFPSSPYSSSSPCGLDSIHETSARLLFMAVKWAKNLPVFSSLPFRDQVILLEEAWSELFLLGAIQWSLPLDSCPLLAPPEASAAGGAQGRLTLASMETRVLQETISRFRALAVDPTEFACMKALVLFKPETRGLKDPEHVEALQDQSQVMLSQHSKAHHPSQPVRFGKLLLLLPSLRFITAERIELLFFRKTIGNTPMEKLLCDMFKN
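System: GST-tagged NR2E3 plus biotinylated RetCOR corepressor; Buffer or medium: pH 7.5 Tris-based buffer; Probe or stimulus: RetCOR corepressor, biotinylated, 7 nM; Doses: compound at 4.8 µM, single dose; Schedule: 5 h incubation at 4 °C; Technique: time-resolved FRET; Evaluation: percent inhibition of TR-FRET ratio; Replication: one well per compound, singlicate testing.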
NR2E3 ag-2 = activates human NR2E3 receptor; Q9Y5X4; CHO-S Gal4-NCOR/VP16-NR2E3 two-hybrid, luciferase; inhibition of corepressor binding, % at 3.98 µM; actives 0.35% (n = 360,000);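 active = inhibition above the mean of all tested compounds plus 3 SD, cut at about 70% in these data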;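 note: 0% = DMSO with NR2E3 transfected cells and 100% = cells lacking NR2E3 construct; higher means lower luciferase signal from less NR2E3 corepressor binding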
NR2E3 ag confirm = NR2E3 agonism confirmed in two-hybrid assay; inhibition, % at 3.98 µM; CHO-S mammalian two-hybrid NR2E3-NCOR, luciferase luminescence; actives 51% (n = 2,300); AID 624378; shares compounds with NR2E3 ag-2;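 active = average inhibition above a cutoff equal to the mean inhibition of all tested compounds plus one SD, cut at about 70% in these data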;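 note: 0% = DMSO in NR2E3 cells and 100% = DMSO in cells lacking NR2E3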
GAL4-VP16 luc = counter-screen for NR2E3 agonists: GAL4-VP16 reporter inhibitors; shares compounds with NR2E3 ag-2; CHO-S GAL4-VP16 luciferase reporter, luminescence; inhibition, % at 3.98 µM; actives 29% (n = 2,300); AID 624379;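 active = mean inhibition above a cutoff equal to the average over all tested compounds plus one standard deviation, cut at about 70% in these data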;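 note: luciferase from a UAS reporter driven by GAL4-VP16 transactivation; 0% = DMSO with VP16-transfected cells and 100% = DMSO with cells lacking VP16; higher means less reporter light so more repression of VP16 activity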
Active calls of the source: *; x = no result shown; ! = not active in a repeat. This is a sample that favours compounds with a hit; in the whole collection about 1.4% have one here.

SMILES	PG9 Ab binder	Rev-erbA mod	NR2E3 ag-1	NR2E3 ag-2	NR2E3 ag confirm	GAL4-VP16 luc
COc1ccc(NC(=O)c2sc(=O)n(Cc3cccc(C(F)(F)F)c3)c2C)cc1OC	-2	5	x	55	73*	39
COc1cccc(NC(=O)Nc2ccncc2)c1	-3	0	1	-17	x	x
CC(C)=CCC/C(C)=C/C[C@]12C[C@H](C(=O)O)N(C(=O)OC(C)(C)C)[C@@H]1N(C(=O)OC(C)(C)C)c1ccccc12	x	-8	x	x	x	x
C/C(=N\NC(=S)NCc1ccccc1)c1ccc2ccccc2c1	-1	4	2	58	-28	-57
CCOCCCNC(=O)CSCc1nc(-c2ccc(SC)cc2)oc1C	0	3	2	81*	81*	81*
O=c1cc(N2CCN(c3ccccc3)CC2)[nH]c(=O)n1C1CCCCC1	1	-5	0	54	92*	19
Cc1cc(=O)n2[nH]c(=O)c(N=Nc3ccccc3)c2[nH]1	-12	8	-5	-11	x	x
COC(=O)[C@]12C[C@H](CC(=O)NCC34CC5CC(CC(C5)C3)C4)C(=O)N(CCc3ccc(OC)c(OC)c3)C1=C[C@H](COCc1ccccc1)O[C@@H]2C	x	4	x	x	x	x
CN(CCOc1ccc(Cl)cc1)C(=O)c1cccc(S(=O)(=O)N2CCN(c3ccc(F)cc3)CC2)c1	x	x	x	96*	94*	82*
CCOc1ccc(-c2cccc(NS(=O)(=O)c3cc([N+](=O)[O-])ccc3Cl)c2)nn1	-2	-2	-3	53	18	-4
COC(=O)[C@]12C[C@H](CC(=O)NCc3cccc4ccccc34)C(=O)N(CCc3ccc(OC)c(OC)c3)C1=C[C@H](COCc1ccccc1)O[C@@H]2C	x	-2	x	x	x	x
O=C(NCc1cccnc1)/C(=C/c1ccc(-c2cccc(Cl)c2)o1)S(=O)(=O)c1ccccc1	-1	4	1	22	x	x
CC1CCC2C(=O)N(c3ccc(Cc4ccncc4)cc3)C(=O)C2C1 (stereo not drawn)	1	-5	-2	49	77*	64
CCC(C)[C@H]1CNC(=S)N1CCc1cc(C(F)(F)F)cc(C(F)(F)F)c1 (stereo partly drawn)	0	5	2	48	-4	17
O=C(Nc1ccc(O)c2c(=O)cc(-c3ccccc3Cl)oc12)c1ccccc1Cl	1	1	2	-5	x	x
CN(c1cccc(NS(=O)(=O)c2ccccc2)c1)S(C)(=O)=O	2	-5	7	-2	x	x
Cc1cc(C(=O)NC2CCCc3c2cnn3-c2cccc(C)c2C)n(C)n1 (stereo not drawn)	-2	0	-2	110*	98*	91*
O=C(NCCCCCCNC(=O)c1ccccc1O)c1ccccc1O	1	7	1	67	88*	63
COc1ccc(C(=O)C2(C(=O)Nc3cc(C)cc(C)c3)CC(c3ccccn3)=NO2)cc1 (stereo not drawn)	x	8	x	x	x	x
Cc1cc(NNC(=O)c2cccc(C(F)(F)F)c2)nc2c1c(C)nn2C	-1	-5	4	53	87*	68
Cc1cccc(C)c1NC(=O)CN(C)C(=O)c1cccc(S(=O)(=O)N2CCN(c3ccc(F)cc3)CC2)c1	1	-5	-1	11	x	x
Cc1ccc(S(=O)(=O)NCc2ccncc2)c(C)c1C	-2	1	3	80*	94*	85*
COC(=O)[C@]12C[C@H](CC(=O)NCCc3ccccc3OC)C(=O)N(Cc3ccc4c(c3)OCO4)C1=C[C@H](COCc1ccccc1)O[C@@H]2C	-1	-2	x	x	x	x
CCOc1cc(CNc2ccc3c(c2)OCCO3)cc(Br)c1OCC	0	-5	1	57	-6	-9
CC(C)C[C@@H]1COc2cccc(N3CCC[C@@H]3CO)c2S(=O)(=O)N1	-2	5	x	5	x	x
SMILES	PG9 Ab binder	Rev-erbA mod	NR2E3 ag-1	NR2E3 ag-2	NR2E3 ag confirm	GAL4-VP16 luc
O=C(NC1CCCCN(Cc2ccc(Cl)cc2)C1=O)c1c(F)cccc1F (stereo not drawn)	x	0	x	x	x	x
Cc1ccccc1NC(=O)c1cccc2nc3ccccc3nc12	-2	0	0	80*	96*	67
CCC1(C)Cc2c(sc3nc(SCC(=O)c4ccccc4)[nH]c(=O)c23)CO1 (stereo not drawn)	0	6	4	-1	x	x
Cc1nc2ccc(S(=O)(=O)Nc3cccc(-c4nc5cccnc5s4)c3C)cc2s1	1	2	2	98*	95*	86*
CCc1ccc(NC(=S)N(CCCN2CCOCC2)Cc2ccco2)cc1	-2	-3	-2	66	-7	-11
Cc1ccc(NC(=O)c2ccccc2OCC(=O)Nc2ccccc2F)cc1S(=O)(=O)N(C)C	0	2	-5	-19	x	x
COc1ccccc1CNc1nc(NCc2ccccc2SC)c2sccc2n1	0	1	x	80*	85*	70
C/C(=N\NC(=S)NCCc1ccccc1)c1cccc(Br)c1	-1	14	-2	27	x	x
O=S(=O)(NCc1cn(Cc2ccccc2)nn1)c1ccccc1Br	x	6	x	x	x	x
Cc1ccc(Cc2cnc(NC(=O)c3ccco3)s2)cc1	0	-1	1	-158	x	x
CCOC(=O)c1c(NC(=O)C2CCCO2)sc(C(N)=O)c1C (stereo not drawn)	0	-7	-2	-31	x	x
CCOC1=C2CN(S(=O)(=O)c3ccc(C)cc3)C(c3cccc(Cl)c3)CC2NC(c2ccccc2)C1 (stereo not drawn)	0	5	x	x	x	x
O=C(COC(=O)c1cc(S(=O)(=O)N2CCOCC2)ccc1Cl)c1ccc[nH]1	1	1	x	-14	x	x
O=c1cc(-c2ccccc2Cl)oc2c([N+](=O)[O-])c(O)cc(O)c12	-1	-1	6	98*	99*	91*
COc1ccc(C(=O)c2c(C(F)(F)F)oc3c2C(=O)c2ccccc2C3=O)cc1OC	1	3	6	89*	100*	54
Cc1ccccc1S(=O)(=O)N1[C@@H](c2ccc(Br)cc2)C(C(=O)O)=CC[C@H]1c1ccc(Cl)cc1	-1	-10	x	79*	38	14
COc1cccc(C(=O)N[C@@H](Cc2cccnc2)C(=O)N2CCC[C@H]2C(=O)NC2CCCC2)c1	-1	6	x	x	x	x
O[C@@H]1[C@@H](O)C=C2CCN3Cc4cc5c(cc4[C@H]1C23)OCO5 (stereo partly drawn)	1	0	2	89*	92*	85*
Cc1ccc(C(=O)NC2CCCc3c2cnn3-c2ccc(F)cc2F)cn1 (stereo not drawn)	1	2	2	100*	95*	79*
CCOC(=O)c1nn(-c2ccc(C)cc2)c(=O)cc1OCC(=O)Nc1ccc(OC)cc1	-1	-15	1	12	x	x
COc1cccc(NC(=O)Nc2ccc(Cc3ccncc3)cc2)c1	1	1	-3	55	42	30
CCOC(=O)[C@@]12CCC3=C1N(CCC3)C(=O)[C@H](CC(=O)NCc1cccc(C(F)(F)F)c1)C2	x	-3	x	x	x	x
COc1cccc(NC(=O)CCc2nnc3ccc(N4CCN(c5cccc(OC)c5)CC4)nn23)c1	x	x	2	-1	x	x
O=C(Nc1ccc(OC(F)(F)F)cc1)N1CCN(c2ccnc3cc(Cl)ccc23)CC1	0	6	-2	65	94*	70
